Laboratory results: ChEMBL document CHEMBL1149822, “Synthesis, antimicrobial and anti-inflammatory activities of some 1,2,4-triazolo[3,4-b][1,3,4]thiadiazoles and 1,2,4-triazolo[3,4-b][1,3,4]thiadiazines bearing trichlorophenyl moiety” (2008)
Values after ≈ are worked out from the molar mass of the structure shown.

Columns and labels:
[1] = system: Klebsiella pneumoniae; experiment: Antibacterial activity against Klebsiella pneumoniae after 16 to 18 hrs by serial plate dilution method; format: functional
Outline: (§1)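 Serial dilutions were made in Mueller-Hinton broth in tubes, adjusted to […] with phosphate buffer, and inoculated with a standardized bacterial suspension. Tubes were incubated at 37 °C for 16–18 h. MIC was taken as the lowest concentration with no visible growth.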

[2] = system: Staphylococcus aureus; experiment: Antibacterial activity against Staphylococcus aureus ATTC 25923 after 16 to 18 hrs by serial plate dilution method; format: functional; outline: as §1
[3] = system: Klebsiella pneumoniae; experiment: microbe, parasite or virus in culture; format: functional; settings: read-out: IZ
[4] = system: Escherichia coli; experiment: microbe, parasite or virus in culture; format: functional; settings: ATCC25922, read-out: IZ
[5] = system: Staphylococcus aureus; experiment: microbe, parasite or virus in culture; settings: read-out: IZ
[6] = system: Pseudomonas aeruginosa; experiment: microbe, parasite or virus in culture; format: functional; settings: ATCC27853, read-out: IZ
[7] = system: Aspergillus flavus; experiment: Antifungal activity against Aspergillus flavus NCIM 524 at […] ug/ml after 3 to 4 days; format: functional; settings: read-out: IZ
[8] = system: Talaromyces marneffei; experiment: Antifungal activity against Penicillium marneffei at 12 ug/ml after 3 to 4 days; format: functional; settings: read-out: IZ
Outline: (§2)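 Agar of peptone 1 g, D-glucose 4 g and agar 2 g per 100 mL water, pH 5.7, was lawned with a fungal spore suspension in normal saline. The excess was decanted and plates were dried at 37 °C for 1 h. Wells were punched and compounds in DMSO were added, with a DMSO control. Plates were run in triplicate at 37 °C for 3–4 days, and the inhibition zone diameter was measured.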

[9] = system: Talaromyces marneffei; experiment: Antifungal activity against Penicillium marneffei by serial plate dilution method; format: functional; outline: as §2
[10] = system: Pseudomonas aeruginosa; experiment: Antibacterial activity against Pseudomonas aeruginosa ATTC 27853 after 16 to 18 hrs by serial plate dilution method; format: functional; settings: ATCC27853; outline: as §1
[11] = system: Escherichia coli; experiment: Antibacterial activity against Escherichia coli ATTC 25922 after 16 to 18 hrs by serial plate dilution method; format: functional; settings: ATCC25922; outline: as §1
[12] = system: Aspergillus fumigatus; experiment: Antifungal activity against Aspergillus fumigatus NCIM 902 by serial plate dilution method; format: functional
[13] = system: Aspergillus flavus; experiment: Antifungal activity against Aspergillus flavus NCIM 524 by serial plate dilution method; format: functional; outline: as §2
[14] = system: Staphylococcus aureus; experiment: Antibacterial activity against Staphylococcus aureus ATTC 25923 at […] ug/ml after 3 to 4 days; format: functional; settings: read-out: IZ
[15] = system: Klebsiella pneumoniae; experiment: Antibacterial activity against Klebsiella pneumoniae at 12 ug/ml after 3 to 4 days; format: functional; settings: read-out: IZ
Outline: (§3)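 Agar well diffusion. Plates were seeded with a bacterial suspension, the excess was decanted and plates were dried at 37 °C for 1 h. Wells were punched and compounds in DMSO were added, with DMSO wells as control. Plates were run in triplicate at 37 °C for 3–4 days and zones of inhibition were scored.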

[16] = system: Trichophyton mentagrophytes; experiment: Antifungal activity against Trichophyton mentagrophytes by serial plate dilution method; format: functional
[17] = system: Rattus norvegicus; experiment: Antiinflammatory activity against carrageenan-induced paw oedema in albino rat at 50 mg/kg, po relative to control; format: functional
Outline: (§4)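 Albino rats of 180–250 g were fasted 18 h and placed in groups of six. Samples were suspended in 2% w/v acacia mucilage, and the vehicle group served as control. 30 min after dosing, carrageenan (1 mg mL⁻¹, 0.1 mL) was injected subcutaneously into the right hind paw. Paw volume was measured immediately and at 3 h, and % oedema inhibition was calculated versus vehicle controls.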

[18] = system: Trichophyton mentagrophytes; experiment: Antifungal activity against Trichophyton mentagrophytes at […] ug/ml after 3 to 4 days; format: functional; settings: read-out: IZ
[19] = system: Aspergillus fumigatus; experiment: Antifungal activity against Aspergillus fumigatus NCIM 902 at 12 ug/ml after 3 to 4 days; format: functional; settings: read-out: IZ; outline: as §2
[20] = system: Klebsiella pneumoniae; experiment: Antibacterial activity against Klebsiella pneumoniae at 25 ug/ml after 3 to 4 days; format: functional; settings: read-out: IZ; outline: as §3
[21] = system: Talaromyces marneffei; experiment: Antifungal activity against Penicillium marneffei at […] ug/ml after 3 to 4 days; format: functional; settings: read-out: IZ
[22] = system: Escherichia coli; experiment: Antibacterial activity against Escherichia coli ATTC 25922 at 12 ug/ml after 3 to 4 days; format: functional; settings: ATCC25922, read-out: IZ; outline: as §3
[23] = system: Aspergillus fumigatus; experiment: Antifungal activity against Aspergillus fumigatus NCIM 902 at […] ug/ml after 3 to 4 days; format: functional; settings: read-out: IZ
[24] = system: Aspergillus flavus; experiment: Antifungal activity against Aspergillus flavus NCIM 524 at 25 ug/ml after 3 to 4 days; format: functional; settings: read-out: IZ; outline: as §2
[25] = system: Trichophyton mentagrophytes; experiment: Antifungal activity against Trichophyton mentagrophytes at 25 ug/ml after 3 to 4 days; format: functional; settings: read-out: IZ; outline: as §2
[26] = system: Pseudomonas aeruginosa; experiment: Antibacterial activity against Pseudomonas aeruginosa ATTC 27853 at 25 ug/ml after 3 to 4 days; format: functional; settings: ATCC27853, read-out: IZ; outline: as §3
[27] = system: Staphylococcus aureus; experiment: Antibacterial activity against Staphylococcus aureus ATTC 25923 at 12 ug/ml after 3 to 4 days; format: functional; settings: read-out: IZ; outline: as §3
[28] = system: Aspergillus flavus; experiment: Antifungal activity against Aspergillus flavus NCIM 524 at 3.125 ug/ml after 3 to 4 days; format: functional; settings: read-out: IZ; outline: as §2
[29] = system: Trichophyton mentagrophytes; experiment: Antifungal activity against Trichophyton mentagrophytes at 3.125 ug/ml after 3 to 4 days; format: functional; settings: read-out: IZ; outline: as §2
[30] = system: Rattus norvegicus; experiment: Antiinflammatory activity against carrageenan-induced paw oedema in albino rat at 1.5 mg/kg, po, relative to control; format: functional; outline: as §4
[31] = system: Aspergillus fumigatus; experiment: Antifungal activity against Aspergillus fumigatus NCIM 902 at 6.5 ug/ml after 3 to 4 days; format: functional; settings: read-out: IZ; outline: as §2

Row | SMILES | MIC [1] | MIC [2] | MIC [9] | MIC [10] | MIC [11] | MIC [12] | MIC [13] | MIC [16] | zone of inhibition at 6.25 µg/mL [4] | zone of inhibition at 6.25 µg/mL [6] | zone of inhibition at 6.25 µg/mL [7] | inhibition in vivo at 50 mg/kg [17] | zone of inhibition at 6.25 µg/mL [18] | zone of inhibition at 6.25 µg/mL [21] | also measured
1 | O=C(O)c1cn(C2CC2)c2cc(N3CCNCC3)c(F)cc2c1=O [CIPROFLOXACIN] | 6.25 µg/mL (≈ 18.9 µM) | 1.56 µg/mL (≈ 4.71 µM) | – | – | – | – | – | – | 16 mm | 16 mm | – | – | – | – | zone of inhibition at 6.25 µg/mL [3]: 16 mm; zone of inhibition at 1.56 µg/mL [5]: 22 mm
2 | Clc1cc(Cl)c(Cl)c(-c2nnc3sc(-c4ccccc4)nn23)c1 | 12 µg/mL (≈ 31.4 µM) | 6.25 µg/mL (≈ 16.4 µM) | 12 µg/mL (≈ 31.4 µM) | 6.25 µg/mL (≈ 16.4 µM) | 6.25 µg/mL (≈ 16.4 µM) | 12 µg/mL (≈ 31.4 µM) | 6.25 µg/mL (≈ 16.4 µM) | 6.25 µg/mL (≈ 16.4 µM) | 16 mm | 16 mm | 16 mm | 16.1% | 16 mm | – | zone of inhibition at 12 µg/mL [8]: 11 mm; zone of inhibition at 6.25 µg/mL [14]: 16 mm; zone of inhibition at 12 µg/mL [15]: 11 mm; zone of inhibition at 12 µg/mL [19]: 11 mm
3 | COc1ccc2c(c1)c(CC(=O)O)c(C)n2C(=O)c1ccc(Cl)cc1 [INDOMETHACIN] | – | – | – | – | – | – | – | – | – | – | – | – | – | – | inhibition in vivo at 1.5 mg/kg [30]: 59.7%

The remaining molecules from weak to strong by MIC [9], led by results:

Row | MIC [1] | MIC [2] | MIC [9] | MIC [10] | MIC [11] | MIC [12] | MIC [13] | MIC [16] | SMILES | zone of inhibition at 6.25 µg/mL [4] | zone of inhibition at 6.25 µg/mL [6] | zone of inhibition at 6.25 µg/mL [7] | inhibition in vivo at 50 mg/kg [17] | zone of inhibition at 6.25 µg/mL [18] | zone of inhibition at 6.25 µg/mL [21] | also measured
4 | 12 µg/mL (≈ 29.3 µM) | 12 µg/mL (≈ 29.3 µM) | 12 µg/mL (≈ 29.3 µM) | 6.25 µg/mL (≈ 15.3 µM) | 6.25 µg/mL (≈ 15.3 µM) | 12 µg/mL (≈ 29.3 µM) | 6.25 µg/mL (≈ 15.3 µM) | 6.25 µg/mL (≈ 15.3 µM) | Cc1cc(C)cc(-c2nn3c(-c4cc(Cl)cc(Cl)c4Cl)nnc3s2)c1 | 16 mm | 16 mm | 16 mm | – | 16 mm | – | zone of inhibition at 12 µg/mL [8]: 11 mm; zone of inhibition at 12 µg/mL [15]: 11 mm; zone of inhibition at 12 µg/mL [27]: 11 mm; zone of inhibition at 12 µg/mL [19]: 11 mm
5 | 25 µg/mL (≈ 57.8 µM) | 12 µg/mL (≈ 27.7 µM) | 6.25 µg/mL (≈ 14.4 µM) | 25 µg/mL (≈ 57.8 µM) | 12 µg/mL (≈ 27.7 µM) | 6.25 µg/mL (≈ 14.4 µM) | 25 µg/mL (≈ 57.8 µM) | 25 µg/mL (≈ 57.8 µM) | Clc1cc(Cl)c(Cl)c(-c2nnc3sc(-c4cccc5cnccc45)nn23)c1 | – | – | – | 22.6% | – | 16 mm | zone of inhibition at 25 µg/mL [20]: < 10 mm; zone of inhibition at 12 µg/mL [22]: 11 mm; zone of inhibition at 6.25 µg/mL [23]: 16 mm; zone of inhibition at 25 µg/mL [24]: < 10 mm; zone of inhibition at 25 µg/mL [25]: < 10 mm; zone of inhibition at 25 µg/mL [26]: < 10 mm; zone of inhibition at 12 µg/mL [27]: 11 mm
6 | – | – | 6.25 µg/mL | – | – | 6.25 µg/mL | 3.12 µg/mL | 3.12 µg/mL | Cc1cc(C2CCCCC2)n(O)c(=O)c1.NCCO [CICLOPIROX OLAMINE] | – | – | – | – | – | 16 mm | zone of inhibition at 3.125 µg/mL [28]: 25 mm; zone of inhibition at 6.25 µg/mL [23]: 16 mm; zone of inhibition at 3.125 µg/mL [29]: 27 mm
7 | 6.25 µg/mL (≈ 15.2 µM) | 6.25 µg/mL (≈ 15.2 µM) | 6.25 µg/mL (≈ 15.2 µM) | 6.25 µg/mL (≈ 15.2 µM) | 6.25 µg/mL (≈ 15.2 µM) | 6.5 µg/mL (≈ 15.8 µM) | 6.25 µg/mL (≈ 15.2 µM) | 6.25 µg/mL (≈ 15.2 µM) | COc1ccc(-c2nn3c(-c4cc(Cl)cc(Cl)c4Cl)nnc3s2)cc1 | 16 mm | 16 mm | 16 mm | 25.8% | 16 mm | 16 mm | zone of inhibition at 6.25 µg/mL [3]: 16 mm; zone of inhibition at 6.5 µg/mL [31]: 16 mm; zone of inhibition at 6.25 µg/mL [14]: 16 mm
